One may read the IC50 as the midpoint of a concentration-inhibition curve. In general, EC50 refers to the concentration that produces a half-maximal response. Broadly, the Tmax is the time at which the peak concentration occurs.

Data on one molecule can be found in ChEMBL document CHEMBL4842367, “Strategies toward Discovery of Potent and Orally Bioavailable Proteolysis Targeting Chimera Degraders of Androgen Receptor for the Treatment of Prostate Cancer” (J Med Chem, 2021).

The source made the active and inactive calls. The rule behind the calls is not given here.

A short description of series [1]: Reduction in TMPRSS2 gene expression in human VCaP cells xenografted in SCID mouse tumor tissue assessed as reduction in mRNA level at 10 mg/kg, po for 3 days measured after 3 hrs of treatment by […]. It counts as functional. Particulars: 72 h, time 3 day. A digest of the protocol:
(§1)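 VCaP xenograft-bearing SCID mice dosed orally at 10 mg/kg daily for 3 days; tumors taken 3 h after the last dose. PSA, TMPRSS2 and FKBP5 mRNA measured by TaqMan qRT-PCR, comparative CT normalized to GAPDH and to vehicle control.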
On the technique in general: Xenograft models place foreign cells or tissue in a host animal.

Series [2] in a line: Plasma concentration in human VCaP cells xenografted in SCID mouse at 20 mg/kg, po single dose measured after 6 hrs by LC-MS/MS analysis. It counts as ADME, organism-based. Summed up: (§2)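 Single oral gavage, 20 mg/kg in 100% PEG200, to male SCID mice bearing one VCaP tumor each (about 200 mm³). Plasma and tumor taken at 6 and 24 h, three mice per time point. Tumors frozen, ground in liquid nitrogen, homogenized in water/acetonitrile 4:1, precipitated with cold acetonitrile; analysis by positive-ion MRM LC–MS/MS.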

A short description of series [3]: Reduction in PSA gene expression in human VCaP cells xenografted in SCID mouse tumor tissue assessed as reduction in mRNA level at 10 mg/kg, po for 3 days measured after 3 hrs of treatment by […]. In kind it is functional. Particulars: 72 h, time 3 day. A digest of the protocol:
as §1

Series [4] can be described thus: Plasma concentration in human VCaP cells xenografted in SCID mouse at 20 mg/kg, po single dose measured after 24 hrs by LC-MS/MS analysis. It counts as ADME, organism-based. A digest of the protocol: as §2
Series [5] in a line: Reduction in FKBPS gene expression in human VCaP cells xenografted in SCID mouse tumor tissue assessed as reduction in mRNA level at 10 mg/kg, po for 3 days measured after 3 hrs of treatment by […]. It counts as functional. To be noted: 72 h, time 3 day. Summed up: as §1
Series [6] has as its system Mus musculus. Put plainly: Reduction in AR protein level in tumor of human VCaP cells xenografted in SCID mouse at 20 mg/kg, po single dose measured after 24 hrs by Western blot analysis. In kind it is functional, organism-based. A digest of the protocol:
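SCID mice bearing VCaP xenografts given one oral dose of 20 mg/kg; tumors harvested at 6 and 24 h after dosing and AR protein measured by Western blot with GAPDH loading control.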

The test system of series [7] is VCaP. Briefly: Antitumor activity against human VCaP cells xenografted in SCID mouse assessed as tumor growth inhibition at 20 mg/kg, po measured on day 21 relative to control. It counts as functional. To be noted: 504 h, read-out: TGI. Summed up: (§3)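 Male CB17 SCID mice implanted s.c. with 5 × 10⁶ VCaP cells in Matrigel; at average tumor volume 150 mm³, size-matched and randomized, seven per group. Oral gavage daily for 21 days in 100% PEG200. Tumors measured 2–3 times weekly, volume = length × width²/2; TGI (%) = (Vc − Vt)/(Vc − Vo) × 100 using group medians at start and end.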

The subject of series [8] is LNCaP. Briefly: Suppression of TMPRSS2 gene expression in human LNCaP cells assessed as mRNA level treated for 24 hrs by qRT-PCR analysis. Particulars: dose 1-1000 nM. In kind it is functional, cell-based. A digest of the protocol: (§4)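 VCaP and LNCaP cells treated 24 h; PSA (KLK3) and TMPRSS2 mRNA quantified by TaqMan qRT-PCR, comparative CT method relative to GAPDH and then vehicle control.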
In general terms: In qPCR the cycle at which signal appears reflects the starting amount.

For series [9], the system named is VCaP. Briefly: Growth inhibition of human VCaP cells assessed as cell viability measured after 4 days in presence of R1881 by WST-8 assay. In kind it is functional, cell-based. To be noted: 96 h. A digest of the protocol:
(§5)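 LNCaP and VCaP cells exposed to compounds for 4 days in charcoal-stripped medium containing 0.1 nM R1881; viability read by WST-8 assay.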
Background: Tetrazolium dyes change colour on reduction, which living cells bring about.

Series [10] concerns LNCaP. Briefly: Growth inhibition of human LNCaP cells assessed as cell viability measured after 4 days in presence of R1881 by WST-8 assay. In kind it is functional, cell-based. To be noted: 96 h. Summed up:
as §5

Series [11] has as its system VCaP. Put plainly: Suppression of TMPRSS2 gene expression in human VCaP cells assessed as mRNA level treated for 24 hrs by qRT-PCR analysis. It counts as functional, cell-based. To be noted: dose 1-1000 nM. A digest of the protocol: as §4
The subject of series [12] is LNCaP. Briefly: Suppression of PSA gene expression in human LNCaP cells assessed as mRNA level treated for 24 hrs by qRT-PCR analysis. In kind it is functional, cell-based. Particulars: dose 1-1000 nM. Summed up:
as §4

The test system of series [13] is VCaP. Put plainly: Antitumor activity against human VCaP cells xenografted in SCID mouse assessed as tumor growth inhibition at 10 mg/kg, po measured on day 21 relative to control. In kind it is functional. To be noted: 504 h, read-out: TGI. A digest of the protocol:
as §3

The test system of series [14] is VCaP. Put plainly: Antitumor activity against human VCaP cells xenografted in SCID mouse assessed as tumor growth inhibition at 40 mg/kg, po measured on day 21 relative to control. Particulars: 504 h, read-out: TGI. In kind it is functional. Summed up: as §3
Series [15] can be described thus: Toxicity in SCID mouse xenografted with human VCaP cells assessed as weight loss at 40 mg/kg, po measured on day 21. It counts as organism-based. To be noted: in vivo. A digest of the protocol: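 Male CB17 SCID mice bearing s.c. VCaP xenografts, randomized at about 150 mm³ (seven per group), gavaged daily for 21 days in 100% PEG200; body weights recorded 2–3 times per week to follow maximum weight loss.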

For series [16], the target named is Protein cereblon/Androgen receptor (Homo sapiens, UniProt P10275+Q96SW2). Put plainly: Protac activity at CRBN/AR in human VCaP cells assessed as induction of AR degradation measured after 24 hrs by western blot analysis.
Series [17] relates to Mus musculus. Put plainly: Reduction in AR protein level in human VCaP cells xenografted in SCID mouse tumor tissue at 10 mg/kg, po for 3 days measured after 3 to 24 hrs of treatment by Western blot analysis. Particulars: time 3.0 day. In kind it is functional, organism-based. Summed up:
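SCID mice with VCaP xenografts gavaged 10 mg/kg daily for 3 days; tumors collected at 3, 6 and 24 h after the last dose for Western blot of AR, GAPDH as loading control.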

Series [18] can be described thus: Oral bioavailability in ICR mouse at 5 mg/kg measured up to 24 hrs by LC-MS/MS analysis. In kind it is ADME, organism-based. To be noted: in vivo. A digest of the protocol: (§6)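 Male ICR mice, single oral gavage (3 or 5 mg/kg) in 5% DMSO/10% solutol/85% saline, three mice per group. Separate IV tail-vein bolus group (1 or 2 mg/kg) in the same vehicle. Blood sampled at 0.083–24 h, one sample per mouse, plasma diluted threefold and analysed by LC–MS/MS; noncompartmental parameters.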

Series [19] can be described thus: Tmax in ICR mouse at 5 mg/kg, po measured up to 24 hrs by LC-MS/MS analysis. It counts as ADME, organism-based. Particulars: in vivo. A digest of the protocol: as §6
Series [20] is described as follows: Drug uptake in human VCaP cells xenografted in SCID mouse tumor tissue at 20 mg/kg, po single dose measured after 24 hrs by LC-MS/MS analysis. It counts as ADME, organism-based, Neoplasm. To be noted: in vivo. Summed up: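 Male CB17 SCID mice carried subcutaneous VCaP xenografts, implanted as 5 × 10⁶ cells in Matrigel, grown to about 200 mm³. Mice received a single oral gavage of 20 mg/kg in 100% PEG200. Tumors were collected at 6 and 24 h, three mice per time point, and frozen. They were homogenized in water/acetonitrile 4:1, protein-precipitated with cold acetonitrile, and assayed by LC-MS/MS (positive-ion MRM). Values are mean ± SD.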

Series [21] has as its system VCaP. Put plainly: Suppression of PSA gene expression in human VCaP cells assessed as mRNA level treated for 24 hrs by qRT-PCR analysis. In kind it is functional, cell-based. Particulars: dose 1-1000 nM. A digest of the protocol:
as §4

A short description of series [22]: Drug uptake in human VCaP cells xenografted in SCID mouse tumor tissue at 20 mg/kg, po single dose measured after 6 hrs by LC-MS/MS analysis. It counts as ADME, organism-based, Neoplasm. Particulars: in vivo. A digest of the protocol: as §2

Chain of Protein cereblon/Androgen receptor (P10275 whole entry): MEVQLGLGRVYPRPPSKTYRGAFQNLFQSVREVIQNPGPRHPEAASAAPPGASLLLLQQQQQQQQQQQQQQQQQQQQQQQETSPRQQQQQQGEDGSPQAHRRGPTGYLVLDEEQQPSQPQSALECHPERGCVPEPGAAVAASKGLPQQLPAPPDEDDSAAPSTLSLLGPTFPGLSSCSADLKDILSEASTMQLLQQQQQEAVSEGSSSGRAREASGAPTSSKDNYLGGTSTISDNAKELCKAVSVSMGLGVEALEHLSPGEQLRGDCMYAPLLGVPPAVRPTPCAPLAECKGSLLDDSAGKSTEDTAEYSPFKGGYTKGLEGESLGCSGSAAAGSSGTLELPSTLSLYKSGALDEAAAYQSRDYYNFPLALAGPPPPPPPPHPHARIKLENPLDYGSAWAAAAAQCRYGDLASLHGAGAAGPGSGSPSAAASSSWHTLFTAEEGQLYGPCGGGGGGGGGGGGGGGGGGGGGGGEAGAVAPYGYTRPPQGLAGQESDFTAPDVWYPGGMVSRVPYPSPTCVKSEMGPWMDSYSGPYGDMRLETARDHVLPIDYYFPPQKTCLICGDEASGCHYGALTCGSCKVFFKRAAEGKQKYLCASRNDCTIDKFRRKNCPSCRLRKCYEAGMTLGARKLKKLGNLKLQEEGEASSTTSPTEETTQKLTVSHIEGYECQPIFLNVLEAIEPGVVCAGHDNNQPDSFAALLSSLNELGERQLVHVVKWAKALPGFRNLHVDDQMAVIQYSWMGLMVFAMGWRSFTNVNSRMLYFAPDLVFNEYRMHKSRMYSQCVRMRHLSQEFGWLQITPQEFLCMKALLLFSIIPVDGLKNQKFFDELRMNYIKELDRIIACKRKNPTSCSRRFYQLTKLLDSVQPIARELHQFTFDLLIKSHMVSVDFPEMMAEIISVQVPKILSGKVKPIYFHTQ
Chain of Protein cereblon/Androgen receptor (Q96SW2 whole entry): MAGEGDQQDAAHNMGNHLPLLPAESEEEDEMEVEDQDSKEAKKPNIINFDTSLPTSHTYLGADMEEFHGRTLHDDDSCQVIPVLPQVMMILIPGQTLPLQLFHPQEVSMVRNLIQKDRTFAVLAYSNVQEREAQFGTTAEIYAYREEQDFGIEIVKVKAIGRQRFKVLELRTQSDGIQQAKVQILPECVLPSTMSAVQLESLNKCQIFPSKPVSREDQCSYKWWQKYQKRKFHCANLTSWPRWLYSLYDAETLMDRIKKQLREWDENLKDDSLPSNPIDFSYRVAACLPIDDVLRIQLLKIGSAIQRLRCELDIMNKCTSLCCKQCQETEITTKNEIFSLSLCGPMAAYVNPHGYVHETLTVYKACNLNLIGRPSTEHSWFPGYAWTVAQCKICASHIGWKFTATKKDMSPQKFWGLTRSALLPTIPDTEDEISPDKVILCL

`CC1(C)[C@H](NC(=O)c2ccc(N3CCN(CC4CCN(c5ccc6c(c5)C(=O)N(C5CCC(=O)NC5=O)C6=O)CC4)CC3)cc2)C(C)(C)[C@H]1Oc1ccc(C#N)c(Cl)c1` (some centres not stated): the inhibition in vivo at 10 mg/kg in [1] is over 50%; in series [3], over 50%; in series [5], over 50%; with VCaP [13], 46%. In series [2], this molecule registered a concentration at 6 h of 1510 ng/mL. In series [4], this molecule displayed a concentration at 24 h of 1660 ng/mL. The outcome with Mus musculus [6] and with Mus musculus [17] was Active. The inhibition in vivo at 20 mg/kg in the series with VCaP [7] is 69%. Besides, the Activity entry with LNCaP [8] is “Dose-Dependent Effect”; in the series on VCaP [11], “Dose-Dependent Effect”; with LNCaP [12], “Dose-Dependent Effect”; in [15], at most 5%; in the series with VCaP [21], “Dose-Dependent Effect”. Further, the IC50 was 4 nM with VCaP [9] and 5 nM in the series with LNCaP [10]. The inhibition in vivo at 40 mg/kg in the series on VCaP [14] worked out at 63%. Further, the half-maximal effective concentration (EC50) in series [16] came out at 0.3 nM. In [18], the F is listed as 67%. Besides, the time to peak (Tmax) in [19] amounted to 4.7 h. Moreover, the Drug uptake in series [20] is 1510 ng/g; in series [22], 635 ng/g.
